Assay [1] deals with Staphylococcus aureus. Briefly: Antibacterial activity against Staphylococcus aureus ATCC 29213 assessed as reduction in bacterial growth incubated for 16 to 20 hrs by CLSI-based broth microdilution method. The assay is classed as functional. As to conditions: time 16-20 hrs. The procedure, abridged:
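Broth microdilution following CLSI, in cation-adjusted Mueller-Hinton broth. Inoculum from a 4-6 h culture (~10^8 CFU/mL), diluted to ~10^6 CFU/mL. Water stocks were serially diluted in MHB (256 to 0.5 µg/mL) and mixed 1:1 with the inoculum. Plates ran 16-20 h at 37 °C. MIC was read visually. Each concentration was tested in duplicate, and the experiment was repeated at least twice.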

For assay [2], the system named is Staphylococcus aureus. Briefly: Resistance ratio of compound MIC for Staphylococcus aureus ATCC 29213 after 20 passages to compound MIC for Staphylococcus aureus ATCC 29213 after 16 to 20 hrs by CLSI-based broth microdilution method. The assay is classed as functional. The procedure, abridged: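 Serial passaging: after each 24 h MIC assay, cells grown at 1/2 MIC were transferred and the MIC assayed again, for 20 passages. Done with S. aureus, E. coli and MRSA. MIC plotted against days of passage. Experiment repeated twice.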

In brackets after ≈: the same amount, converted by molar mass.

Consider `CCn1cc(C(=O)O)c(=O)c2cc(F)c(N3CCNCC3)cc21` [NORFLOXACIN], for which the minimum inhibitory concentration (MIC) in assay [1] came to 1 µg/mL (≈ 3.13 µM). Also, the Ratio in assay [2] is 256.

These data come from ChEMBL document CHEMBL4673214, “Synthesis and antibacterial bioactivities of cationic deacetyl linezolid amphiphiles” (Eur J Med Chem, 2018).
